According to ChEMBL document CHEMBL1139927, “A new class of nifuroxazide analogues: synthesis of 5-nitrothiophene derivatives with antimicrobial activity against multidrug-resistant Staphylococcus aureus” (2007):
Values after ≈ are worked out from the molar mass of the structure shown.

Columns and labels:
Format in all cases: functional
Staphylococcus aureus [1] = test: Antimicrobial activity against multidrug-resistant Staphylococcus aureus 3SP/R33 after 18 hrs by serial dilution test; settings: 3SP/R33, 18 h
Procedure, shortened: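 Broth twofold macro-dilution in Tryptic Soy Broth. Inoculum came from fresh cultures grown on plate count agar for 18 h at 35 °C and was adjusted to McFarland no. 1. Compound stocks were made in DMSO (2–5% in assay), with ethanol as co-solvent, and diluted in TSB. Tubes were incubated at 35 °C for 18 h. MIC = lowest concentration giving no visible growth; run in quadruplicate.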

Staphylococcus aureus [2] = test: Antimicrobial activity against multidrug-resistant Staphylococcus aureus 3SP/R33 […] after 24 hrs; settings: 3SP/R33, 24 h
Procedure, shortened: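 MBC: 10 µL was taken from each tube that stayed clear in the broth dilution MIC test. Each aliquot was spread over the whole surface of a Müller–Hinton agar plate, and plates were incubated at 35 °C for 24 h to read bactericidal concentration.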

Staphylococcus aureus [3] = test: Antimicrobial activity against Staphylococcus aureus ATCC 25923 after 18 hrs by serial dilution test; settings: ATCC 25923, 18 h
Procedure, shortened: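 Twofold broth macro-dilution in Tryptic Soy Broth. Inoculum taken from fresh 18 h, 35 °C cultures on plate count agar and adjusted to McFarland no. 1. Compounds prepared as DMSO stocks and diluted in TSB, with ethanol as co-solvent and 2–5% DMSO in the assay. Tubes incubated at 35 °C for 18 h and read visually. MIC is the lowest concentration giving complete growth inhibition; run in quadruplicate.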

**Q.** What does the source list for `CCc1ccc(C(=O)N/N=C/c2ccc([N+](=O)[O-])s2)cc1`?
**A.** MIC (Staphylococcus aureus [1]): 5.8 µg/mL (≈ 19.1 µM); MBC (Staphylococcus aureus [2]): > 92.8 µg/mL; MIC (Staphylococcus aureus [3]): ≤ 22.2 µM

**Q.** Which MIC (Staphylococcus aureus [1]) does the source give for `CC(=O)c1ccc(C(=O)N/N=C/c2ccc([N+](=O)[O-])s2)cc1` here?
**A.** 0.11 µg/mL (≈ 0.347 µM)

**Q.** What about the MBC (Staphylococcus aureus [2]) of the same compound?
**A.** 0.22 µg/mL (≈ 0.693 µM)

**Q.** And the MIC (Staphylococcus aureus [3])?
**A.** ≤ 0.44 µM

**Q.** How did the MIC (Staphylococcus aureus [1]) turn out when `O=C(N/N=C/c1ccc([N+](=O)[O-])s1)c1ccc(Br)cc1` was run?
**A.** 0.63 µg/mL (≈ 1.78 µM)

**Q.** And the MBC (Staphylococcus aureus [2])?
**A.** 0.63 µg/mL (≈ 1.78 µM)

**Q.** And the MIC (Staphylococcus aureus [3])?
**A.** ≤ 2.12 µM

**Q.** With `CCCOc1ccc(C(=O)N/N=C/c2ccc([N+](=O)[O-])s2)cc1` as the compound, how does the MIC (Staphylococcus aureus [3]) read?
**A.** ≤ 24.3 µM

**Q.** What does the source list for `CCCc1ccc(C(=O)N/N=C/c2ccc([N+](=O)[O-])s2)cc1`?
**A.** MIC (Staphylococcus aureus [1]): 7.25 µg/mL (≈ 22.8 µM); MBC (Staphylococcus aureus [2]): > 29 µg/mL; MIC (Staphylococcus aureus [3]): ≤ 36.5 µM

**Q.** Which MIC (Staphylococcus aureus [1]) does the source give for `CCCCc1ccc(C(=O)N/N=C/c2ccc([N+](=O)[O-])s2)cc1` here?
**A.** 12.7 µg/mL (≈ 38.3 µM)

**Q.** What about the MBC (Staphylococcus aureus [2]) of the same compound?
**A.** > 50.8 µg/mL

**Q.** And the MIC (Staphylococcus aureus [3])?
**A.** ≤ 40.7 µM

**Q.** `CC(C)c1ccc(C(=O)N/N=C/c2ccc([N+](=O)[O-])s2)cc1` was tested. Which MIC (Staphylococcus aureus [1]) did it give?
**A.** 5.02 µg/mL (≈ 15.8 µM)

**Q.** And the MBC (Staphylococcus aureus [2])?
**A.** > 40.2 µg/mL

**Q.** What about the MIC (Staphylococcus aureus [3]) of the same compound?
**A.** ≤ 28.6 µM

**Q.** For `O=C(N/N=C/c1ccc([N+](=O)[O-])s1)c1ccc(I)cc1`, which MIC (Staphylococcus aureus [1]) is on record?
**A.** 5.55 µg/mL (≈ 13.8 µM)

**Q.** And the MBC (Staphylococcus aureus [2])?
**A.** > 88.8 µg/mL

**Q.** And the MIC (Staphylococcus aureus [3])?
**A.** ≤ 14 µM

**Q.** Which results are given for `O=C(N/N=C/c1ccc([N+](=O)[O-])s1)c1ccccc1`?
**A.** MIC (Staphylococcus aureus [1]): 3.9 µg/mL (≈ 14.2 µM); MBC (Staphylococcus aureus [2]): ≥ 125 µg/mL; MIC (Staphylococcus aureus [3]): ≤ 16.7 µM

**Q.** With `O=C(N/N=C/c1ccc([N+](=O)[O-])s1)c1ccc(Cl)c(Cl)c1` as the compound, how does the MIC (Staphylococcus aureus [1]) read?
**A.** 0.63 µg/mL (≈ 1.83 µM)

**Q.** What about the MBC (Staphylococcus aureus [2]) of the same compound?
**A.** 0.63 µg/mL (≈ 1.83 µM)

**Q.** What about the MIC (Staphylococcus aureus [3]) of the same compound?
**A.** ≤ 2.21 µM

**Q.** How did the MIC (Staphylococcus aureus [1]) turn out when `C=Cc1ccc(C(=O)N/N=C/c2ccc([N+](=O)[O-])s2)cc1` was run?
**A.** 3.38 µg/mL (≈ 11.2 µM)

**Q.** And the MBC (Staphylococcus aureus [2])?
**A.** > 54 µg/mL

**Q.** And the MIC (Staphylococcus aureus [3])?
**A.** ≤ 15.7 µM

**Q.** For `CCCCOc1ccc(C(=O)N/N=C/c2ccc([N+](=O)[O-])s2)cc1`, which MIC (Staphylococcus aureus [1]) is on record?
**A.** 10.3 µg/mL (≈ 29.7 µM)

**Q.** And the MBC (Staphylococcus aureus [2])?
**A.** > 41.2 µg/mL

**Q.** And the MIC (Staphylococcus aureus [3])?
**A.** ≤ 35.4 µM

**Q.** `O=C(N/N=C/c1ccc([N+](=O)[O-])s1)c1ccc(Cl)cc1` was tested. Which MIC (Staphylococcus aureus [1]) did it give?
**A.** 1.09 µg/mL (≈ 3.52 µM)

**Q.** What about the MBC (Staphylococcus aureus [2]) of the same compound?
**A.** 2.18 µg/mL (≈ 7.04 µM)

**Q.** And the MIC (Staphylococcus aureus [3])?
**A.** ≤ 5.52 µM

**Q.** How did the MIC (Staphylococcus aureus [1]) turn out when `CCCCNc1ccc(C(=O)N/N=C/c2ccc([N+](=O)[O-])s2)cc1` was run?
**A.** 6.22 µg/mL (≈ 18 µM)

**Q.** What about the MBC (Staphylococcus aureus [2]) of the same compound?
**A.** > 49.8 µg/mL

**Q.** What about the MIC (Staphylococcus aureus [3]) of the same compound?
**A.** ≤ 22.4 µM
